Our source for the Activity, inhibition in vivo and ED50 values is ChEMBL document CHEMBL1124216, “A novel class of potential central nervous system agents. 3-Phenyl-2-(1-piperazinyl)-5H-1-benzazepines” (1988).

What all share (format): functional
For assay [1], the system named is Mus musculus. Nature of the assay: Antimaximal electroshock seizure (MES) activity in mice after peroral administration of 100 mg/kg of compound; 0/5. As to conditions: route oral. A general note: Protection in the maximal electroshock model is a classic sign of anticonvulsant action.
The test system of assay [2] is Mus musculus. Nature of the assay: Antitremorine activity(TRM) of mice after peroral administration of 100 mg/kg of compound; No inhibition. The settings on record: route oral.
For assay [3], the system named is Mus musculus. Nature of the assay: Antiexploratory activity (EXPL) of mice determined by an antimex activity meter, 100 mg/kg of dose was administered perorally; No inhibition. As to conditions: route oral.
In assay [4] the test system is Mus musculus. The experiment in a line: Antireserpine activity (RES) of mice after peroral administration of 100 mg/kg of compound; No inhibition. As to conditions: route oral.
In assay [5] the test system is Mus musculus. The experiment in a line: Antiexploratory activity (EXPL) of mice determined by an antimex activity meter, 50 mg/kg of dose was administered perorally; No inhibition. As to conditions: route oral.
The test system of assay [6] is Mus musculus. Nature of the assay: Antitremorine activity(TRM) of mice after peroral administration of 100 mg/kg of compound; Moderate inhibition (51-71%). The settings on record: route oral.
Assay [7] deals with Mus musculus. The experiment in a line: Antipentylene tetrazole activity was determined in mice when administered perorally. The settings on record: po. The method in brief: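 Groups of five male Std-ddY mice received compound orally in 0.5% tragacanth, then pentylenetetrazole 175 mg/kg ip. Blockade of the tonic extensor component scored as anticonvulsant. ED50 was the dose protecting 50% of animals (Litchfield-Wilcoxon).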

Assay [8] concerns Mus musculus. The experiment in a line: Antimaximal electroshock seizure activity was determined in mice when administered perorally. As to conditions: po.

`C1=C(c2ccccc2)C(N2CCN(Cc3ccccc3)CC2)=Nc2ccccc2C1` had an Activity in the assay with Mus musculus [1] of 0. Moreover, the inhibition in vivo at 100 mg/kg in the assay with Mus musculus [2] and in the assay with Mus musculus [3] was less than 30% in each case.

In turn, `CCCc1ccc2c(c1)CC=C(c1ccccc1)C(N1CCN(CC)CC1)=N2.O=C(O)/C=C/C(=O)O` showed an Activity in the assay on Mus musculus [1] of 0. The inhibition in vivo at 100 mg/kg in the assay with Mus musculus [4], in the assay on Mus musculus [2] and in the assay on Mus musculus [3] was less than 30% each time.

Consider `C1=C(c2ccccc2)C(N2CCNCC2)=Nc2ccccc2C1.O=C(O)/C=C/C(=O)O`, for which, in the assay with Mus musculus [1], the Activity is recorded as 0. For the same compound, the inhibition in vivo at 100 mg/kg in the assay with Mus musculus [4], in the assay with Mus musculus [2] and in the assay on Mus musculus [3] was less than 30% throughout.

Take `O=C(O)/C=C/C(=O)O.OCCN1CCN(C2=Nc3ccccc3CC=C2c2cccc(C(F)(F)F)c2)CC1`: the Activity in the assay with Mus musculus [1] was found to be 0. The inhibition in vivo at 100 mg/kg in the assay with Mus musculus [2] and in the assay with Mus musculus [3] was less than 30% each time.

Regarding `CN1CCN(C2=Nc3ccccc3CC=C2c2cccc(C(F)(F)F)c2)CC1.O=C(O)/C=C/C(=O)O`, the Activity with Mus musculus [1] is 0. Besides, the inhibition in vivo at 100 mg/kg in the assay on Mus musculus [2] and in the assay on Mus musculus [3] was less than 30% in each case.

Compound `O=C(CN1CCN(C2=Nc3ccc(Br)cc3CC=C2c2ccccc2)CC1)c1ccccc1` came in with an Activity in the assay on Mus musculus [1] of 0. The inhibition in vivo at 100 mg/kg with Mus musculus [4], with Mus musculus [2] and with Mus musculus [3] was less than 30% each time.

On to `COc1ccc(CN2CCN(C3=Nc4ccc(Br)cc4CC=C3c3ccccc3)CC2)cc1`, for which the Activity in the assay with Mus musculus [1] was determined as 0. Further, the inhibition in vivo at 100 mg/kg in the assay on Mus musculus [4], in the assay on Mus musculus [2] and in the assay on Mus musculus [3] was less than 30% throughout.

As to `Fc1ccc(C2=CCc3ccccc3N=C2N2CCN(Cc3ccccc3)CC2)cc1`, in the assay on Mus musculus [5], the inhibition in vivo at 50 mg/kg was less than 30%.

Consider `C1=C(c2ccccc2)C(N2CCN(c3ccccc3)CC2)=Nc2ccccc2C1`, for which, in the assay with Mus musculus [1], the Activity was 0. The inhibition in vivo at 100 mg/kg with Mus musculus [4], in the assay on Mus musculus [2] and in the assay with Mus musculus [3] was less than 30% in each case.

Regarding `Clc1ccccc1C1=CCc2cc(Br)ccc2N=C1N1CCNCC1.O=C(O)/C=C/C(=O)O`, the Activity with Mus musculus [1] is 0. Also, the inhibition in vivo at 100 mg/kg with Mus musculus [4], with Mus musculus [2] and in the assay with Mus musculus [3] was less than 30% in each case.

The compound `CC(C)c1ccc2c(c1)CC=C(c1ccccc1)C(N1CCN(C)CC1)=N2.O=C(O)/C=C/C(=O)O` came in with an Activity in the assay on Mus musculus [1] of 0. Further, the inhibition in vivo at 100 mg/kg in the assay on Mus musculus [4] was less than 30%; in the assay on Mus musculus [3], less than 30%; in the assay on Mus musculus [6], 51%.

In the assay with Mus musculus [1], `O=C(CCN1CCN(C2=Nc3ccc(Br)cc3CC=C2c2ccccc2)CC1)c1ccccc1` yielded an Activity of 0. In addition, the inhibition in vivo at 100 mg/kg in the assay on Mus musculus [4], in the assay with Mus musculus [2] and in the assay with Mus musculus [3] was less than 30% each time.

On to `Clc1ccc(C2=CCc3ccccc3N=C2N2CCNCC2)cc1.O=C(O)/C=C/C(=O)O`, for which the Activity in the assay with Mus musculus [1] is 0. The inhibition in vivo at 100 mg/kg with Mus musculus [4], in the assay with Mus musculus [2] and in the assay with Mus musculus [3] was less than 30% each time.

On to `Brc1ccc2c(c1)CC=C(c1ccccc1)C(N1CCN(c3ccccc3)CC1)=N2`, for which, in the assay with Mus musculus [1], the Activity turned out to be 0. Also, the inhibition in vivo at 100 mg/kg in the assay with Mus musculus [4], in the assay on Mus musculus [2] and in the assay with Mus musculus [3] was less than 30% in each case.

In turn, `NC(=O)N1CCN(C2=Nc3ccc(Cl)cc3CC=C2c2ccccc2)CC1` returned an Activity in the assay on Mus musculus [1] of 0. For the same compound, the inhibition in vivo at 100 mg/kg in the assay with Mus musculus [4], in the assay with Mus musculus [2] and in the assay with Mus musculus [3] was less than 30% throughout.

Compound `Clc1ccccc1C1=CCc2ccccc2N=C1N1CCNCC1.O=C(O)/C=C/C(=O)O` had an Activity with Mus musculus [1] of 0. Further, the inhibition in vivo at 100 mg/kg with Mus musculus [4], in the assay on Mus musculus [2] and with Mus musculus [3] was less than 30% each time.

Compound `C1=C(c2ccccc2)C(N2CCOCC2)=Nc2ccccc2C1.Cl` yielded an Activity with Mus musculus [1] of 0. The inhibition in vivo at 100 mg/kg with Mus musculus [4], in the assay with Mus musculus [2] and in the assay on Mus musculus [3] was less than 30% in each case.

In the assay on Mus musculus [1], `CN1CCN(C2=Nc3ccc(Br)cc3CC=C2c2ccc(Cl)cc2)CC1.Cl.Cl` yielded an Activity of 0. The inhibition in vivo at 100 mg/kg in the assay on Mus musculus [4], in the assay on Mus musculus [2] and in the assay on Mus musculus [3] was less than 30% throughout.

Take `CCCc1ccc2c(c1)CC=C(c1ccccc1)C(N1CCN(CCO)CC1)=N2.Cl.Cl`: the Activity with Mus musculus [1] is given as 0. Besides, the inhibition in vivo at 100 mg/kg is less than 30% in the assay on Mus musculus [4], less than 30% in the assay with Mus musculus [3] and 51% in the assay on Mus musculus [6].

As for `CCCc1ccc2c(c1)CC=C(c1ccccc1)C(N1CCN(C)CC1)=N2.Cl.Cl`, the Activity in the assay on Mus musculus [1] is listed as 0. The inhibition in vivo at 100 mg/kg in the assay on Mus musculus [4] and with Mus musculus [3] was less than 30% each time.

`Cc1ccc(C2=CCc3ccccc3N=C2N2CCN(CCO)CC2)cc1.Cl.Cl` had an Activity in the assay on Mus musculus [1] of 0. For the same compound, the inhibition in vivo at 100 mg/kg in the assay with Mus musculus [4], in the assay with Mus musculus [2] and in the assay on Mus musculus [3] was less than 30% in each case.

In the assay with Mus musculus [1], `Cl.Cl.OCCN1CCN(C2=Nc3cc(Cl)ccc3CC=C2c2ccccc2)CC1` showed an Activity of 0. The inhibition in vivo at 100 mg/kg with Mus musculus [4] was less than 30%; in the assay with Mus musculus [3] it was less than 30%; in the assay with Mus musculus [6], 51%.

The compound `Cl.Cl.OCCN1CCN(C2=Nc3ccc(Br)cc3CC=C2c2ccc(Cl)cc2)CC1` showed an Activity in the assay with Mus musculus [1] of 0. Further, the inhibition in vivo at 100 mg/kg in the assay with Mus musculus [4], in the assay on Mus musculus [2] and in the assay on Mus musculus [3] was less than 30% throughout.

`Cl.Cl.OCCN1CCN(C2=Nc3cc(Cl)ccc3CC=C2c2ccc(Cl)cc2)CC1` registered an Activity with Mus musculus [1] of 0. For the same compound, the inhibition in vivo at 100 mg/kg in the assay with Mus musculus [4], in the assay on Mus musculus [2] and in the assay on Mus musculus [3] was less than 30% in each case.

As for `CCN1CCN(C2=Nc3ccccc3CC=C2c2ccc(C)cc2)CC1.Cl.Cl`, the Activity in the assay with Mus musculus [1] worked out at 0. For the same compound, the inhibition in vivo at 100 mg/kg in the assay with Mus musculus [4], in the assay on Mus musculus [2] and in the assay on Mus musculus [3] was less than 30% in each case.

`CC(C)c1ccc2c(c1)CC=C(c1ccccc1)C(N1CCN(CCO)CC1)=N2.Cl.Cl`: the Activity in the assay on Mus musculus [1] is 0. In addition, the inhibition in vivo at 100 mg/kg with Mus musculus [4], with Mus musculus [2] and in the assay with Mus musculus [3] was less than 30% throughout.

In the assay on Mus musculus [1], `CN1CCN(C2=Nc3cc(Cl)ccc3CC=C2c2ccccc2)CC1.Cl.Cl` showed an Activity of 0. Moreover, the inhibition in vivo at 100 mg/kg in the assay on Mus musculus [4] was less than 30%; in the assay with Mus musculus [3], less than 30%; in the assay on Mus musculus [6], 51%.

With `NC(=O)N1c2ccccc2C=Cc2ccccc21` [CARBAMAZEPINE], the ED50 in the assay on Mus musculus [7] amounted to 10.3 mg/kg; in the assay with Mus musculus [8], 13.3 mg/kg.

Turning to `O=C1NC(=O)C(c2ccccc2)(c2ccccc2)N1` [PHENYTOIN], the ED50 in the assay on Mus musculus [7] is 3.7 mg/kg; in the assay on Mus musculus [8] it was 7.9 mg/kg.

In general, inhibition in vivo refers to how much of the control response was suppressed. Broadly, the ED50 is the dose at which the effect has come halfway, by size or by number of responders. A higher ED50 goes with a need for a large dose.
